Holding throughout (assay type): cell-based
Assay [1] deals with Toll-like receptor 3 (Homo sapiens) (UniProt O15455). As to the kind of experiment: Activity at human TLR3 expressed in HEK293 cells co-expressing secreted alkaline phosphatase assessed as induction of NF-kappaB/AP-1 promoter activity by measuring increase in secreted alkaline phosphatase level by spectrophotometric method. Summed up:
(§1)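 HEK293 cells stably co-transfected with the relevant human TLR (2, 3, 4, 5, 7, 8 or 9) plus an NF-κB/AP-1-driven secreted alkaline phosphatase reporter, kept in selection medium. Cells at ~10⁵ cells/ml were exposed to graded concentrations of stimuli in 384-well format, liquid-handler assisted. Supernatant sAP was read at 620 nm with an alkaline phosphatase-specific chromogen.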

The target in assay [2] is T1, Toll-like receptor 9 (Homo sapiens) (UniProt Q9NR96).
T1 sequence (whole entry): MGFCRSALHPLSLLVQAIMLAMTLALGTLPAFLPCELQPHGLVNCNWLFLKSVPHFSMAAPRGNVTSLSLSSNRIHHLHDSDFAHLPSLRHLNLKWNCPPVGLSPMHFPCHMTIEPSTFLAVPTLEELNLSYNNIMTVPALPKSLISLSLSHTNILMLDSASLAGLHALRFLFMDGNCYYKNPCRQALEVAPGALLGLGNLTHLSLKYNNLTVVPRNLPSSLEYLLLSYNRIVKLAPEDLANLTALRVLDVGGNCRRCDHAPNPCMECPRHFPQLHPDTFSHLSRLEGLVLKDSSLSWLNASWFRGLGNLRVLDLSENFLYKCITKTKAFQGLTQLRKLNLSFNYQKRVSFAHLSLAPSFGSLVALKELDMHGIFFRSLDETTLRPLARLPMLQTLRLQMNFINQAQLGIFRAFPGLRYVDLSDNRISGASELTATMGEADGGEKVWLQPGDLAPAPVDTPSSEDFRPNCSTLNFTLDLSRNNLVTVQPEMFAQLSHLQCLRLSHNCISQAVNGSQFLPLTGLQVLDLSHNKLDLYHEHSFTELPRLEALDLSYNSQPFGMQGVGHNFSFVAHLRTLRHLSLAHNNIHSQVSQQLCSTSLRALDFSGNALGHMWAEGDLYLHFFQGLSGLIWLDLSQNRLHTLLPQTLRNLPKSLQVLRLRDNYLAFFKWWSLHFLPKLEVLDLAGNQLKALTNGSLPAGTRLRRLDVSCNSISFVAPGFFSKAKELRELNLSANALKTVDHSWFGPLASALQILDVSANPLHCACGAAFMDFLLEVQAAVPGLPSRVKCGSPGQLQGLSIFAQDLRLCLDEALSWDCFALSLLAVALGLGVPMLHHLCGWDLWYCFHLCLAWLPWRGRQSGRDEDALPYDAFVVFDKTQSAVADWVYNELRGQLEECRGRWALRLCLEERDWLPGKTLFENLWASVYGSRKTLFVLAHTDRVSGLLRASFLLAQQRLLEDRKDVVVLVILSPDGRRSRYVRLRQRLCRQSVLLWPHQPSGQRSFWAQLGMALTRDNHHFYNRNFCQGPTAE
As to the kind of experiment: Activity at human TLR9 expressed in HEK293 cells co-expressing secreted alkaline phosphatase assessed as induction of NF-kappaB/AP-1 promoter activity by measuring increase in secreted alkaline phosphatase level by spectrophotometric method. Summed up:
as §1

The target of assay [3] is Toll-like receptor 4 (Homo sapiens) (UniProt O00206). Kind of assay: Activity at human TLR4 expressed in HEK293 cells co-expressing secreted alkaline phosphatase assessed as induction of NF-kappaB/AP-1 promoter activity by measuring increase in secreted alkaline phosphatase level by spectrophotometric method. The procedure, abridged: as §1
Chain of Toll-like receptor 4 (Homo sapiens) (O00206 whole entry): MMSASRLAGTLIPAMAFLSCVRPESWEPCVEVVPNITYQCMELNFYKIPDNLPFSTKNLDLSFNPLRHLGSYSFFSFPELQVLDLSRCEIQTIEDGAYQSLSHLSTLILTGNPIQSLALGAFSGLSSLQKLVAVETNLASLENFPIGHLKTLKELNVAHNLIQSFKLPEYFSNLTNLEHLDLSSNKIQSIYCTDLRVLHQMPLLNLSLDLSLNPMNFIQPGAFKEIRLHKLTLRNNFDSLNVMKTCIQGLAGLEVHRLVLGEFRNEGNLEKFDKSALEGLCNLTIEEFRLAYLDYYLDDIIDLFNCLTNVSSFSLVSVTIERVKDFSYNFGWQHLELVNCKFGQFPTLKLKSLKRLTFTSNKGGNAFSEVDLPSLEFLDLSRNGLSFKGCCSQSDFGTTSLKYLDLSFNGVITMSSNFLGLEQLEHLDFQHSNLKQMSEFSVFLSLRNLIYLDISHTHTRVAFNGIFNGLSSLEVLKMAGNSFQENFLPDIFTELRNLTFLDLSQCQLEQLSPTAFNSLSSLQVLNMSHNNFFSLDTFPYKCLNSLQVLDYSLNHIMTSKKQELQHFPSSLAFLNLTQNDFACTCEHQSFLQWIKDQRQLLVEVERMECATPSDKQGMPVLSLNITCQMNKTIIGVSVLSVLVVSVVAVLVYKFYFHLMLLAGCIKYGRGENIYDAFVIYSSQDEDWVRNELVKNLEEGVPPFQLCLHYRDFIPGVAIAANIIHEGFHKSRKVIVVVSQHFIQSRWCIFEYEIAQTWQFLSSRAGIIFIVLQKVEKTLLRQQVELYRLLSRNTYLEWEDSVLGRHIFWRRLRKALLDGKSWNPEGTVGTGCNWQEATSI
In assay [4] the target is Toll-like receptor 5 (Homo sapiens) (UniProt O60602). Kind of assay: Activity at human TLR5 expressed in HEK293 cells co-expressing secreted alkaline phosphatase assessed as induction of NF-kappaB/AP-1 promoter activity by measuring increase in secreted alkaline phosphatase level by spectrophotometric method. The procedure, abridged:
as §1

The target in assay [5] is Toll-like receptor 2 (Homo sapiens) (UniProt O60603). As to the kind of experiment: Activity at human TLR2 expressed in HEK293 cells co-expressing secreted alkaline phosphatase assessed as induction of NF-kappaB/AP-1 promoter activity by measuring increase in secreted alkaline phosphatase level by spectrophotometric method. Summed up: as §1
Chain of Toll-like receptor 2 (Homo sapiens) (O60603 whole entry): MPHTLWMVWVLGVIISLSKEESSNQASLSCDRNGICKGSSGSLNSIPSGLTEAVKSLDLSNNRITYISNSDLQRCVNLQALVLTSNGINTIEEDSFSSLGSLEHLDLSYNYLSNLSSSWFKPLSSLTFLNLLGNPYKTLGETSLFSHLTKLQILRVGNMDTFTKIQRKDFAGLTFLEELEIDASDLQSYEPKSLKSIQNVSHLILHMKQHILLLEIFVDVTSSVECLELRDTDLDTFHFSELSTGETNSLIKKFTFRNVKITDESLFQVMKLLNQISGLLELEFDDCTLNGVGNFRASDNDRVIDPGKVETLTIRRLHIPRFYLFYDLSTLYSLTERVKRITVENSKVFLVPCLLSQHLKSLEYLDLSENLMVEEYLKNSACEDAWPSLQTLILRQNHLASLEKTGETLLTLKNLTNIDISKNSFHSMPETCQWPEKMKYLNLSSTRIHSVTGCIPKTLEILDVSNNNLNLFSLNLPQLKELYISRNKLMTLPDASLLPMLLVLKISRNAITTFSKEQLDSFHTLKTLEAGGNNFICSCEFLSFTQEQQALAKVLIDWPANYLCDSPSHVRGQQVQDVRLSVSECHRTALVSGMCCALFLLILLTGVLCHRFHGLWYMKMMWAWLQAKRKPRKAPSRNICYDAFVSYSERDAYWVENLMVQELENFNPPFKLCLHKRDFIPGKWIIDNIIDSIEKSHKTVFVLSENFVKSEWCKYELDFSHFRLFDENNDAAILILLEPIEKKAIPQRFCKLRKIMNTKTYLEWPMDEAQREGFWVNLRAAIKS
A further assay deals with T2, Toll-like receptor 7 (Homo sapiens, UniProt Q9NYK1).
T2 sequence (Q9NYK1 whole entry): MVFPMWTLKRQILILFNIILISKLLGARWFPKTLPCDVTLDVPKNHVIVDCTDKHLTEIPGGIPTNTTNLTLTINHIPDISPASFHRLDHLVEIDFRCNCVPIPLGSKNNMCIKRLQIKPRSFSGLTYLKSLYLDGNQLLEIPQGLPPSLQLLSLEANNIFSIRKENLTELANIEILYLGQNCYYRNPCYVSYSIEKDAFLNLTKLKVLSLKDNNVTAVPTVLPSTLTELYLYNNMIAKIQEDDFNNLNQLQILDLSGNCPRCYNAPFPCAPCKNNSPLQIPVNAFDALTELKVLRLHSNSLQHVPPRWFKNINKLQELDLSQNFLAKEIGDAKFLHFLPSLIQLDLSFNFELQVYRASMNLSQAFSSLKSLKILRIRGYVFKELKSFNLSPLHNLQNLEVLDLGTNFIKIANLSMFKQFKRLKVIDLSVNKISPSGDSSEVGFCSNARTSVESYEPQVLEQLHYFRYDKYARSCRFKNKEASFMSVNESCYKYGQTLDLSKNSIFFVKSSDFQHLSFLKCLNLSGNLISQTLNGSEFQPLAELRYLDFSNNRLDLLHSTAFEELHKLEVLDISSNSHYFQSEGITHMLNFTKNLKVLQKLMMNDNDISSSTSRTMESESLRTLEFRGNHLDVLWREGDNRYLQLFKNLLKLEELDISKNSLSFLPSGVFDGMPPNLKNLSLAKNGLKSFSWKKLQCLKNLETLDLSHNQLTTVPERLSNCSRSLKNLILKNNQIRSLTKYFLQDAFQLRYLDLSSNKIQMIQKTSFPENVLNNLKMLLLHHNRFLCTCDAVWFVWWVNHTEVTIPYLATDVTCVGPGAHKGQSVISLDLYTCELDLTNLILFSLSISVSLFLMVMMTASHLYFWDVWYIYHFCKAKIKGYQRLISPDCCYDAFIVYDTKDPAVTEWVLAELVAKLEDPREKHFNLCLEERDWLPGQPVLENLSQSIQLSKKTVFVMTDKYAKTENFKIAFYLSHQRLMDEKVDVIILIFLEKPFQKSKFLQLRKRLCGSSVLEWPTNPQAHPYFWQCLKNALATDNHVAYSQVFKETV
Kind of assay: Agonist activity at human TLR7 expressed in HEK293 cells co-expressing secreted alkaline phosphatase assessed as induction of NF-kappaB/AP-1 promoter activity by measuring increase in secreted alkaline phosphatase level by spectrophotometric method. Summed up: as §1

Active and inactive are the calls of the source. No cut-off for these calls is given here.

Chain of Toll-like receptor 5 (Homo sapiens) (O60602 whole entry): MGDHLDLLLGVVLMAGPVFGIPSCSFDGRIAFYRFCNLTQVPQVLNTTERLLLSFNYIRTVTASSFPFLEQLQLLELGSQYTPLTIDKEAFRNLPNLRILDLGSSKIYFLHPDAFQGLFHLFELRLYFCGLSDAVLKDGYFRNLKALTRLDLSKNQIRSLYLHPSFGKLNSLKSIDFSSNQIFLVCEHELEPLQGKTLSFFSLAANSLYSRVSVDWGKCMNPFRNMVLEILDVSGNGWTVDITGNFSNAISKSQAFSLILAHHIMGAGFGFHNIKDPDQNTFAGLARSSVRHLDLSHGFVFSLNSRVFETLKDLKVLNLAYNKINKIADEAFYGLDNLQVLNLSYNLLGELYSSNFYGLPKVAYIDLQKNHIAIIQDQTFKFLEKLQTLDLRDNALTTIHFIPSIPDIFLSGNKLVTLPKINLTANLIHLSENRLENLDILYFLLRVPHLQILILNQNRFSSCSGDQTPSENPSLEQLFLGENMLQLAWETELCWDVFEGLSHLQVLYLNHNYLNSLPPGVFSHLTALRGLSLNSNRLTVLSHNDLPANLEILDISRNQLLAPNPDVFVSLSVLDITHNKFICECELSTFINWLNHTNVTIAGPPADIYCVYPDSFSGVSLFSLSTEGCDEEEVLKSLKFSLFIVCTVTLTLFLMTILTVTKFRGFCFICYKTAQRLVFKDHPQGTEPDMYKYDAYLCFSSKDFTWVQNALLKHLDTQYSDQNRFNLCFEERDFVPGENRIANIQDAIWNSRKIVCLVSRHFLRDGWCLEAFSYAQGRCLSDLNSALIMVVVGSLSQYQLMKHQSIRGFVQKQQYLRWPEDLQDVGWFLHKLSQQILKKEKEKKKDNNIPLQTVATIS
Chain of Toll-like receptor 3 (Homo sapiens) (O15455 whole entry): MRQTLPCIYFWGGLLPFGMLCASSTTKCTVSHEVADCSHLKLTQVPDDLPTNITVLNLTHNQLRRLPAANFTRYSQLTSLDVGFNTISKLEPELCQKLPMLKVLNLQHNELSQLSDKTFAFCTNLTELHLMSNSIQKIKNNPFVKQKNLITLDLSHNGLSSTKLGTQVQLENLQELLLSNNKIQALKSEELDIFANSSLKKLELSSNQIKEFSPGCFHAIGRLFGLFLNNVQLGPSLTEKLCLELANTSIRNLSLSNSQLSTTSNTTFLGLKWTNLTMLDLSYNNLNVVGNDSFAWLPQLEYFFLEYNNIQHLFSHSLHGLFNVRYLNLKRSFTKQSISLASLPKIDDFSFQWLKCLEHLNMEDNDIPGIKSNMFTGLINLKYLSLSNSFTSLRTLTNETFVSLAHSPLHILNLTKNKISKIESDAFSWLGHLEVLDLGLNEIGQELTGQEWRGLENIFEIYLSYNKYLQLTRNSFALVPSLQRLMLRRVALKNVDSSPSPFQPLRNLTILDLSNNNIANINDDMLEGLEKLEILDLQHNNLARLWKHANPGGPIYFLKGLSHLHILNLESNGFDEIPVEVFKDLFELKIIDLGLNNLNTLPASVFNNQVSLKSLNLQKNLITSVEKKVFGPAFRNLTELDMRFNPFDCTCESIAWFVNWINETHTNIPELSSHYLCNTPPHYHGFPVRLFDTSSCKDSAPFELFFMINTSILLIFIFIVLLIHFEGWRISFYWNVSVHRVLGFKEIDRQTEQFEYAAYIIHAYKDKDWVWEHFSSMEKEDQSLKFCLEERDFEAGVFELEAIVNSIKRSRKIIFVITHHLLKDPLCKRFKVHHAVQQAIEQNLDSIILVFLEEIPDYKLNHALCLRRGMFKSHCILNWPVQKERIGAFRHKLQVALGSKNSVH

Usually EC50 stands for the concentration needed to bring the measured effect to its halfway point. For the molecule `CCCCNc1nc(N)nc(C)c1CCCN1C(=O)c2ccccc2C1=O`, the result in assay [1], in assay [2], in assay [3], in assay [4] and in assay [5] was inactive. The EC50 at Toll-like receptor 7 is 1290 nM.
With `CCCCNc1nc(N)nc(C)c1CCCN1CCNCC1`, the outcome in assay [1], in assay [2], in assay [3], in assay [4] and in assay [5] was inactive. In addition, at Toll-like receptor 7, the EC50 is 1640 nM.
In the case of `CCCCNc1nc(N)nc(C)c1CCCn1ccc2ccccc21`, the outcome in assay [1], in assay [2], in assay [3], in assay [4] and in assay [5] was inactive. Further, the EC50 at Toll-like receptor 7 was 140 nM.
For `CCCCNc1nc(N)nc(C)c1CCCN1Cc2ccccc2C1`, the outcome in assay [1], in assay [2], in assay [3], in assay [4] and in assay [5] was inactive. The EC50 on Toll-like receptor 7 worked out at 375 nM.
Take `CCCCNc1nc(N)nc(C)c1CCCN(CC)CC`: the result in assay [1], in assay [2], in assay [3], in assay [4] and in assay [5] was inactive.
Consider `CCCCCc1c(C)nc(N)nc1NCCCC`, for which the result in assay [1], in assay [2], in assay [3], in assay [4] and in assay [5] was inactive. Besides, the EC50 at Toll-like receptor 7 was found to be 510 nM.
Turning to `CCCCNc1nc(N)nc(C)c1CCCn1c(C)nc2ccccc21`, the result in assay [1], in assay [2], in assay [3], in assay [4] and in assay [5] was inactive. The EC50 at Toll-like receptor 7 was determined as 379 nM.
Regarding `CCCCNc1nc(N)nc(C)c1CCCN1CCCC1`, the result in assay [1], in assay [2], in assay [3], in assay [4] and in assay [5] was inactive. Besides, the EC50 at Toll-like receptor 7 is 562 nM.
Consider `CCCCNc1nc(N)nc(C)c1CCCN1CCCCC1`, for which the result in assay [1], in assay [2], in assay [3], in assay [4] and in assay [5] was inactive. For the same molecule, the EC50 on Toll-like receptor 7 amounted to 710 nM.
For `CCCCNc1nc(N)nc(C)c1CCCN(C)C`, the outcome in assay [1], in assay [2], in assay [3], in assay [4] and in assay [5] was inactive. On Toll-like receptor 7, the EC50 is 958 nM.
`CCCCNc1nc(N)nc(C)c1CCCN1CCSCC1`: the result in assay [1], in assay [2], in assay [3], in assay [4] and in assay [5] was inactive. Besides, the EC50 at Toll-like receptor 7 was 714 nM.
Regarding `CCCCNc1nc(N)nc(C)c1CC`, the outcome in assay [1], in assay [2], in assay [3], in assay [4] and in assay [5] was inactive. Besides, on Toll-like receptor 7, the 50% effective concentration (EC50) amounted to 1270 nM.
Take `CCCCNc1nc(N)nc(C)c1C#CCN1CCOCC1`: the result in assay [1], in assay [2], in assay [3], in assay [4] and in assay [5] was inactive.
`CCCCNc1nc(N)nc(C)c1CCCN1CCN(C(=O)OC(C)(C)C)CC1`: the outcome in assay [1], in assay [2], in assay [3], in assay [4] and in assay [5] was inactive.
Regarding `CCCC#Cc1c(C)nc(N)nc1NCCCC`, the outcome in assay [1], in assay [2], in assay [3], in assay [4] and in assay [5] was inactive.
For the molecule `CCCCNc1nc(N)nc(C)c1C#CCN1CCCCC1`, the result in assay [1], in assay [2], in assay [3], in assay [4] and in assay [5] was inactive.
For the molecule `C#Cc1c(C)nc(N)nc1NCCCC`, the outcome in assay [1], in assay [2], in assay [3], in assay [4] and in assay [5] was inactive.
Take `CCCCNc1nc(N)nc(C)c1C#CCc1ccccc1`: the result in assay [1], in assay [2], in assay [3], in assay [4] and in assay [5] was inactive.
With `CCCCNc1nc(N)nc(C)c1C#C[Si](C)(C)C`, the outcome in assay [1], in assay [2], in assay [3], in assay [4] and in assay [5] was inactive.
